# Several values for one entry are separate records, joined by “and”; a condition that tells them apart may be missing. Identical values can stand only once.
# How the values were obtained:
# Type in all cases: toxicity, cell-based
# [1] = tested on: Fibroblast; experiment: Multiplex assay against human fibroblast
# Procedure, shortened: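 With compound added, live cells were imaged on a CQ1 microscope at 37°C and 5% CO2; staining with Hoechst33342, BioTracker Green Microtubule Cytoskeleton Dye, MitoTracker Red and Annexin V Alexa Fluor 680 had been done at seeding. The CellPathfinder machine-learning gating scheme split cells into Hoechst high-intensity objects or normal cells, normal cells into healthy, pyknosed or fragmented nuclei, and pyknosed cells into mitotic or apoptotic. The tubulin, mitochondrial-mass and membrane-permeability phenotypes are per cents of healthy-nucleus cells.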
# [2] = tested on: HEK-293T; experiment: Incucyte cell viability with HEK293T; details: human, 10 µM, compound concentration 10 uM; also: filed as whole numbers so only -1 and 0 and 1 occur
# [3] = tested on: Fibroblast; experiment: Incucyte cell viability with human fibroblast; details: 10 µM, compound concentration 10 uM; also: filed as whole numbers so only -1 and 0 and 1 occur
# [4] = tested on: U2OS; experiment: Incucyte cell viability with U2OS; details: human, 10 µM, compound concentration 10 uM; also: filed as whole numbers so only -1 and 0 and 1 occur
# [5] = 12 h, 1 µM, compound concentration 1 uM, replicate 1
# [6] = 12 h, 1 µM, compound concentration 1 uM, replicate 2
# [7] = 12 h, 10 µM, compound concentration 10 uM, replicate 1
# [8] = 12 h, 10 µM, compound concentration 10 uM, replicate 2
# [9] = 24 h, 1 µM, compound concentration 1 uM, replicate 1
# [10] = 24 h, 1 µM, compound concentration 1 uM, replicate 2
# [11] = 24 h, 10 µM, compound concentration 10 uM, replicate 1
# [12] = 24 h, 10 µM, compound concentration 10 uM, replicate 2
# [13] = 48 h, 10 µM, compound concentration 10 uM, replicate 1
# [14] = 48 h, 10 µM, compound concentration 10 uM, replicate 2
# [15] = 6 h, replicate number 1, timepoint 6 hours
# [16] = 12 h, replicate number 1, timepoint 12 hours
# [17] = 18 h, replicate number 1, timepoint 18 hours
# [18] = 24 h, replicate number 1, timepoint 24 hours
structure (smiles),measurement,setting,value
COc1cc(N2CCC(N(C)C)CC2)ccc1Nc1ncc(Cl)c(Nc2ccccc2P(C)(C)=O)n1,Population Apoptotic (%),[1]; [5],64%
same,Population Fragmented Nuclei (%),[1]; [5],26%
same,Population Healthy Nuclei (%),[1]; [5],56%
same,Population Hoechst High Intensity Objects (%),[1]; [5],14%
same,Population Membrane Permeable-Phenotype (%),[1]; [5],8%
same,Population Mitochondria Different-Phenotype (%),[1]; [5],6%
same,Population Mitotic Cells (%),[1]; [5],35%
same,Population Normal (%),[1]; [5],85%
same,Population Pyknosed Nuclei (%),[1]; [5],16%
same,Population Tubulin-Different-Phenotype (%),[1]; [5],6%
same,Total Cell Count,[1]; [5],202
same,Population Apoptotic (%),[1]; [6],42%
same,Population Fragmented Nuclei (%),[1]; [6],52%
same,Population Healthy Nuclei (%),[1]; [6],31%
same,Population Hoechst High Intensity Objects (%),[1]; [6],24%
same,Population Membrane Permeable-Phenotype (%),[1]; [6],14%
same,Population Mitochondria Different-Phenotype (%),[1]; [6],7%
same,Population Mitotic Cells (%),[1]; [6],57%
same,Population Normal (%),[1]; [6],75%
same,Population Pyknosed Nuclei (%),[1]; [6],15%
same,Population Tubulin-Different-Phenotype (%),[1]; [6],21%
same,Total Cell Count,[1]; [6],58
same,Population Apoptotic (%),[1]; [7],73% and 69%
same,Population Fragmented Nuclei (%),[1]; [7],27% and 24%
same,Population Healthy Nuclei (%),[1]; [7],45% and 57%
same,Population Hoechst High Intensity Objects (%),[1]; [7],13%
same,Population Mitochondria Different-Phenotype (%),[1]; [7],7% and 6%
same,Population Mitotic Cells (%),[1]; [7],26% and 30%
same,Population Normal (%),[1]; [7],86%
same,Population Pyknosed Nuclei (%),[1]; [7],27% and 17%
same,Total Cell Count,[1]; [7],98 and 215
same,Population Apoptotic (%),[1]; [8],37% and 88%
same,Population Fragmented Nuclei (%),[1]; [8],45% and 26%
same,Population Healthy Nuclei (%),[1]; [8],32%
same,Population Hoechst High Intensity Objects (%),[1]; [8],39% and 16%
same,Population Membrane Permeable-Phenotype (%),[1]; [8],8% and 15%
same,Population Normal (%),[1]; [8],60% and 83%
same,Population Pyknosed Nuclei (%),[1]; [8],21% and 40%
same,Population Tubulin-Different-Phenotype (%),[1]; [8],41% and 90%
same,Total Cell Count,[1]; [8],61 and 73
same,Population Apoptotic (%),[1]; [9],96%
same,Population Fragmented Nuclei (%),[1]; [9],18%
same,Population Healthy Nuclei (%),[1]; [9],65%
same,Population Hoechst High Intensity Objects (%),[1]; [9],14%
same,Population Membrane Permeable-Phenotype (%),[1]; [9],6%
same,Population Mitotic Cells (%),[1]; [9],3%
same,Population Normal (%),[1]; [9],85%
same,Population Pyknosed Nuclei (%),[1]; [9],16%
same,Population Tubulin-Different-Phenotype (%),[1]; [9],4%
same,Total Cell Count,[1]; [9],204
same,Population Apoptotic (%),[1]; [10],57%
same,Population Fragmented Nuclei (%),[1]; [10],43%
same,Population Healthy Nuclei (%),[1]; [10],38%
same,Population Hoechst High Intensity Objects (%),[1]; [10],32%
same,Population Membrane Permeable-Phenotype (%),[1]; [10],0%
same,Population Mitochondria Different-Phenotype (%),[1]; [10],6%
same,Population Mitotic Cells (%),[1]; [10],42%
same,Population Normal (%),[1]; [10],67%
same,Population Pyknosed Nuclei (%),[1]; [10],17%
same,Population Tubulin-Different-Phenotype (%),[1]; [10],13%
same,Total Cell Count,[1]; [10],58
same,Population Apoptotic (%),[1]; [11],68% and 88%
same,Population Fragmented Nuclei (%),[1]; [11],29% and 31%
same,Population Healthy Nuclei (%),[1]; [11],50% and 54%
same,Population Hoechst High Intensity Objects (%),[1]; [11],13%
same,Population Mitochondria Different-Phenotype (%),[1]; [11],14% and 9%
same,Population Mitotic Cells (%),[1]; [11],31% and 11%
same,Population Normal (%),[1]; [11],86%
same,Population Pyknosed Nuclei (%),[1]; [11],19% and 14%
same,Total Cell Count,[1]; [11],94 and 210
same,Population Apoptotic (%),[1]; [12],66% and 92%
same,Population Fragmented Nuclei (%),[1]; [12],47% and 26%
same,Population Healthy Nuclei (%),[1]; [12],35% and 15%
same,Population Hoechst High Intensity Objects (%),[1]; [12],39% and 38%
same,Population Normal (%),[1]; [12],60% and 61%
same,Population Tubulin-Different-Phenotype (%),[1]; [12],41% and 100%
same,Total Cell Count,[1]; [12],56 and 75
same,Population Apoptotic (%),[1]; [13],87%
same,Population Fragmented Nuclei (%),[1]; [13],47%
same,Population Healthy Nuclei (%),[1]; [13],41%
same,Population Hoechst High Intensity Objects (%),[1]; [13],22%
same,Population Membrane Permeable-Phenotype (%),[1]; [13],20%
same,Population Mitochondria Different-Phenotype (%),[1]; [13],23%
same,Population Mitotic Cells (%),[1]; [13],12%
same,Population Normal (%),[1]; [13],77%
same,Population Pyknosed Nuclei (%),[1]; [13],10%
same,Population Tubulin-Different-Phenotype (%),[1]; [13],70%
same,Total Cell Count,[1]; [13],94
same,Population Apoptotic (%),[1]; [14],66%
same,Population Fragmented Nuclei (%),[1]; [14],34%
same,Population Healthy Nuclei (%),[1]; [14],61%
same,Population Hoechst High Intensity Objects (%),[1]; [14],16%
same,Population Membrane Permeable-Phenotype (%),[1]; [14],22%
same,Population Mitochondria Different-Phenotype (%),[1]; [14],9%
same,Population Mitotic Cells (%),[1]; [14],33%
same,Population Normal (%),[1]; [14],83%
same,Population Pyknosed Nuclei (%),[1]; [14],4%
same,Population Tubulin-Different-Phenotype (%),[1]; [14],56%
same,Total Cell Count,[1]; [14],86
same,Growth Rate,[2]; [15],0
same,Growth Rate,[2]; [16],0
same,Growth Rate,[2]; [17],0
same,Growth Rate,[2]; [18],0
same,Growth Rate,"[3]; 0 h, replicate number 2, timepoint 0 hours",0
same,Growth Rate,[3]; [15],1
same,Growth Rate,[3]; [16],0
same,Growth Rate,"[3]; 12 h, replicate number 2, timepoint 12 hours",1
same,Growth Rate,[3]; [17],0
same,Growth Rate,"[3]; 18 h, replicate number 2, timepoint 18 hours",1
same,Growth Rate,[3]; [18],0
same,Growth Rate,"[4]; 0 h, replicate number 1, timepoint 0 hours",0
same,Growth Rate,[4]; [15],0
same,Growth Rate,[4]; [16],0
same,Growth Rate,[4]; [17],0
same,Growth Rate,[4]; [18],0
